Measurements published in article PMC2119941 (The Journal of Cell Biology, 1994).
No end group written: not given here.

Key:
alpha 5 beta 1 integrin [1] = biological target: T1, alpha 5 beta 1 integrin (Homo sapiens, UniProt P05556+P08648); type: binding; details: unrelated cyclic control peptide
alpha 5 beta 1 integrin [2] = biological target: alpha 5 beta 1 integrin (UniProt G3HZ55+P08648); assay: Cell attachment assay: B2/a27 cells on fibronectin; type: cell-based, human
alpha 5 beta 1 integrin [3] = biological target: T1, alpha 5 beta 1 integrin; type: binding; details: control peptide; not shown
alpha 5 beta 1 integrin [4] = biological target: T1, alpha 5 beta 1 integrin; type: binding
alpha v beta 3 integrin = alpha v beta 3 integrin (Homo sapiens, UniProt P05106+P06756); type: binding
In short: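 Human placental αvβ3 (octyl glucoside extract with 1 mM MnCl2 and 1 mM CaCl2) coated in microtiter wells. Phage incubated 1 h at room temperature, then washed five times. Bound phage infected K91kan bacteria for 10 min at 37°C, then grown in Terrific broth with tetracycline and kanamycin (30 min at 37°C, then overnight at room temperature with shaking). Bacterial growth read as A600.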

[5] = biological target: alpha IIb beta 3 integrin (Homo sapiens, UniProt P05106+P08514); assay: Binding to wells coated with alpha IIb beta 3 integrin

T1 sequence (P08648 42-894 limits assumed): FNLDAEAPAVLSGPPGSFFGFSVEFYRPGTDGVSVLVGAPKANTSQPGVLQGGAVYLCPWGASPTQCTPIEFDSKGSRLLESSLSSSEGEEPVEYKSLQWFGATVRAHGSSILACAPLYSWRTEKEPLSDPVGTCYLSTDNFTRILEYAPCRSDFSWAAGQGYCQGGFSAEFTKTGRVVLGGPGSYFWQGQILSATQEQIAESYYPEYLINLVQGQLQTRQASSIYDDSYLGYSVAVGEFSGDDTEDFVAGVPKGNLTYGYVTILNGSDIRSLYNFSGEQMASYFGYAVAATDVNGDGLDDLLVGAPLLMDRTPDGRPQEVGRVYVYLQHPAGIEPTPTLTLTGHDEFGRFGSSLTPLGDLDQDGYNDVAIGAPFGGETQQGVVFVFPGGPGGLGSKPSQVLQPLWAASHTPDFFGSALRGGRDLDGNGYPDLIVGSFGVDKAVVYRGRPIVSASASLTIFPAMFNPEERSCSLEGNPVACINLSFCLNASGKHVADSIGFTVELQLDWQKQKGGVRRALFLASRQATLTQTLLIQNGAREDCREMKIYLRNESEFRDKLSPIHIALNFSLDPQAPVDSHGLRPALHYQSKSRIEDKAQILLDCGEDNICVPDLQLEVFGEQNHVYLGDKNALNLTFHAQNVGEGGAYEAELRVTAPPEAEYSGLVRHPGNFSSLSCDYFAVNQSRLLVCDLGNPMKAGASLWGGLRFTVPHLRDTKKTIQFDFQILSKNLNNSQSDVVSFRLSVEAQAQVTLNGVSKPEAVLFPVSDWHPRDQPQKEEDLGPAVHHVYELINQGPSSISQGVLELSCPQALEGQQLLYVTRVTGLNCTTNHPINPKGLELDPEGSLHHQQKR
T1 sequence (P08648 895-1049 limits assumed): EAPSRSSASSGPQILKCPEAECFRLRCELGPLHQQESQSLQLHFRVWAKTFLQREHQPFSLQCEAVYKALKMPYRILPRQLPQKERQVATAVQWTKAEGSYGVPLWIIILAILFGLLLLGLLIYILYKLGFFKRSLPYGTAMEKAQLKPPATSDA
T1 sequence (P05556 21-798): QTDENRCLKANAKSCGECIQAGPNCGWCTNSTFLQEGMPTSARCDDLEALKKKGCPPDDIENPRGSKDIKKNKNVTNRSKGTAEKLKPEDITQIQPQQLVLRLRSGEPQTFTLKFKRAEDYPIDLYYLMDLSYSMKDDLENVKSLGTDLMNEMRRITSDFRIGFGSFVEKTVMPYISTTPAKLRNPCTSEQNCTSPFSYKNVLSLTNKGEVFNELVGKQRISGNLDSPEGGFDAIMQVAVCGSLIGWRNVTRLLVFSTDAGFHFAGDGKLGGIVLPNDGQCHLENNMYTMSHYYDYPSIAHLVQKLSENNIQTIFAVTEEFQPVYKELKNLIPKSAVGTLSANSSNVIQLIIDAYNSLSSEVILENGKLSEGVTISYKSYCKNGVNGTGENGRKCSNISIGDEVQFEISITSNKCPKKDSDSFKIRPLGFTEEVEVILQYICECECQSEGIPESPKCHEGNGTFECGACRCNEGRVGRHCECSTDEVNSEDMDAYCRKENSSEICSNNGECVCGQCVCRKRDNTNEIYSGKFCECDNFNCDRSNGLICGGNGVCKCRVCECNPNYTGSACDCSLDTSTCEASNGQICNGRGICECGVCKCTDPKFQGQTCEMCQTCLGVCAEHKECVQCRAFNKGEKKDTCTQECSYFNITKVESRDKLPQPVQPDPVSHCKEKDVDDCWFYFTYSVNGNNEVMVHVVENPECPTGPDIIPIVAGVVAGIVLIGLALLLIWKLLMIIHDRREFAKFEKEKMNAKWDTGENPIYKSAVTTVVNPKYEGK
Sequence of alpha 5 beta 1 integrin (UniProt G3HZ55+P08648) (P08648 42-894 limits assumed): as the sequence (P08648 42-894 limits assumed) above
Sequence of alpha 5 beta 1 integrin (UniProt G3HZ55+P08648) (P08648 895-1049 limits assumed): as the sequence (P08648 895-1049 limits assumed) above
Sequence of alpha 5 beta 1 integrin (UniProt G3HZ55+P08648) (G3HZ55 21-798): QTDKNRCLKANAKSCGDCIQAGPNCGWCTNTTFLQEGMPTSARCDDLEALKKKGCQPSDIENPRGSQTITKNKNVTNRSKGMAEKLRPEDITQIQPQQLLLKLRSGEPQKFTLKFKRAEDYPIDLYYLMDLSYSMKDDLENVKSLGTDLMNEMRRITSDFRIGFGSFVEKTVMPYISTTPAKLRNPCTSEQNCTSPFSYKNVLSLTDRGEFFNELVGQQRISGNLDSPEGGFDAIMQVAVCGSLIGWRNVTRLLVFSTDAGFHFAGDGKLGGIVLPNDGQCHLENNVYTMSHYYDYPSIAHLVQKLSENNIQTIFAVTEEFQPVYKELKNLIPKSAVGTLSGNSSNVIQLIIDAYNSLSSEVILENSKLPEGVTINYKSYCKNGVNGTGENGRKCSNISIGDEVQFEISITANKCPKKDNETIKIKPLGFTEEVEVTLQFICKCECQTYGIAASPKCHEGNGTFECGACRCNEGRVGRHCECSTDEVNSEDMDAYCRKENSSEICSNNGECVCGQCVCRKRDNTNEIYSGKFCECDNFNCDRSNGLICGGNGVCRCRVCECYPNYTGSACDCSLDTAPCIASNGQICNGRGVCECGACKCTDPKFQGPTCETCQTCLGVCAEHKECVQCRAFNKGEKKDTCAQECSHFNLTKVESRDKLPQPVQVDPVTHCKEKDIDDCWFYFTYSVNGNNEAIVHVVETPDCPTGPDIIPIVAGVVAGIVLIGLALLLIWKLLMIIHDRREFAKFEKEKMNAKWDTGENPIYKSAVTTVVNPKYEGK
Sequence of alpha v beta 3 integrin (P06756 891-1048): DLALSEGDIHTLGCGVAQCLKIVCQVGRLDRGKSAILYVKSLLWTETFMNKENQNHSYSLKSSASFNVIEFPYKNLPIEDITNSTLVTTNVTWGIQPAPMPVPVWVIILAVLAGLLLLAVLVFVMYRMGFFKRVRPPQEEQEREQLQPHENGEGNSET
Sequence of alpha v beta 3 integrin (P05106 27-788): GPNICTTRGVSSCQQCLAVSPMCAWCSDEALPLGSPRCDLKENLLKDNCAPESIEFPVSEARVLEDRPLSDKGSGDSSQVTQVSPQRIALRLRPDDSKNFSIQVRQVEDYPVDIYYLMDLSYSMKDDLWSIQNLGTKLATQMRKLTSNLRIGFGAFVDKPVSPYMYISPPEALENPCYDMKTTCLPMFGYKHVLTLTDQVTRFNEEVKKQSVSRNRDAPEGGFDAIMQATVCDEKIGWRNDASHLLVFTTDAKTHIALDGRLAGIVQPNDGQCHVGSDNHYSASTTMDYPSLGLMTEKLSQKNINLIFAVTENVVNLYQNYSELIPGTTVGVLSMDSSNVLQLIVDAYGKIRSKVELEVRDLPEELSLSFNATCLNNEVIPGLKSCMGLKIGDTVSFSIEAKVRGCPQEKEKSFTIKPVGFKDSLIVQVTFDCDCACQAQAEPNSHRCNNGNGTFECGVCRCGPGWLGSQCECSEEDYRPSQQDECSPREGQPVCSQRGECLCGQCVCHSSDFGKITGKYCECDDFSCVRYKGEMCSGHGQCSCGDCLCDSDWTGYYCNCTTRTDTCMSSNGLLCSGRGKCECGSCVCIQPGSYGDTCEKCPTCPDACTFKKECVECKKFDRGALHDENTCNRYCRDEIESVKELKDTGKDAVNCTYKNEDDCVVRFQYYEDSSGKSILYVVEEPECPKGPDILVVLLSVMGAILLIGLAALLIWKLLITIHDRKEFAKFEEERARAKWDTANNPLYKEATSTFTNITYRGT
Sequence of alpha v beta 3 integrin (P06756 31-889): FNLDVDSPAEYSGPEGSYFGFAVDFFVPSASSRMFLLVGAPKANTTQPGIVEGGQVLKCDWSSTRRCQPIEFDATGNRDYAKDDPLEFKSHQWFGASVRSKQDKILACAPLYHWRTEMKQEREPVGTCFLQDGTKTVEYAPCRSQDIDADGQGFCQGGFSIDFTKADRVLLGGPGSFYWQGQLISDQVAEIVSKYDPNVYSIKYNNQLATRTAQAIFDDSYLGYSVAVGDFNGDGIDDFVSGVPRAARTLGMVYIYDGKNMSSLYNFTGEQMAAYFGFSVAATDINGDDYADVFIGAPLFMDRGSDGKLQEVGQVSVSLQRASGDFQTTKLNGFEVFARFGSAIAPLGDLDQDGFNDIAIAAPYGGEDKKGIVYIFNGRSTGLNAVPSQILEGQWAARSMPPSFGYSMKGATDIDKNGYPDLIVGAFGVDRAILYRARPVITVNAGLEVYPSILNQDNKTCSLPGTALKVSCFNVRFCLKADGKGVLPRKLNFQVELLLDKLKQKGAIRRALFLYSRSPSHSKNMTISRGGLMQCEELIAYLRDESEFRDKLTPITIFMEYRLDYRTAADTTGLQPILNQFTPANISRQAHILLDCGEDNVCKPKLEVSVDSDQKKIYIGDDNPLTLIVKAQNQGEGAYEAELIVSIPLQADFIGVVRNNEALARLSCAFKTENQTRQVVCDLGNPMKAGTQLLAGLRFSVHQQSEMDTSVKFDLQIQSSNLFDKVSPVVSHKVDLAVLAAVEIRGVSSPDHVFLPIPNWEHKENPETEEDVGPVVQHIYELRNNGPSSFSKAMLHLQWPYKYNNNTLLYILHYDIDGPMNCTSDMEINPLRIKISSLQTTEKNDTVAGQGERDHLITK

| Substance | Binding of phage clone to microtiter wells coated with alpha 5 beta 1 (alpha 5 beta 1 integrin [4]) | further results |
| --- | --- | --- |
| GA*CSPYFLRLC*GA (disulfide) | – | Effect on binding of 125I-labeled fibronectin to alpha 5 beta 1 (alpha 5 beta 1 integrin [1]): no significant effect |
| GACRRETAWACGA [GACRRETAWACGA not cyclized] | – | Activity of peptide not cyclized by oxidation (alpha 5 beta 1 integrin [2]; relative to cyclic *CRRETAWAC*): reduced activity |
| GRGESP [reference compound] | – | Effect on binding of RRETAWA-containing phage to alpha 5 beta 1 (alpha 5 beta 1 integrin [3]): no effect; Effect on alpha 5 beta 1-mediated cell attachment to fibronectin (alpha 5 beta 1 integrin [2]; control peptide): no effect |
| RGAPRAW (disulfide (positions not given here)) | bound weakly | – |
| RRETAWA (disulfide (positions not given here)) [RRETAWA-phage] | avidly | Binding of phage clone to microtiter wells coated with alpha v beta 3 (alpha v beta 3 integrin): only weakly; Binding to the alpha IIb beta 3 integrin [5]: did not bind |
| STSDVGG (disulfide (positions not given here)) | significantly over the background | – |
| TLVPSRS (disulfide (positions not given here)) | significantly over the background | – |
| VFSIAHE (disulfide (positions not given here)) | significantly over the background | – |
| VRLNSLA (disulfide) | significantly over the background | – |
